An excerpt weighted towards active compounds, which were near 9.6% of everything screened.
b-catenin transl – modulators of beta-catenin nuclear translocation, primary screen, imaging, HeLa cells, immunofluorescence, high-content. nuclear translocation activity, % at 5 µM. 190,000 compounds, 0.3% hits;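 active = nuclear translocation activity above 50% at 5 µM, with a well cell count of 50 or more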;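 also: per-cell ratio of nuclear to cytoplasmic median beta-catenin stain intensity; plate controls were DMSO negative control for no effect and GSK-3 inhibitor IX positive control for full effect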
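Signal – beta-catenin immunofluorescence imaging with DAPI · Test system – human HeLa cell line · Dosing – 5 µM primary single dose, 0.1% DMSO, 0.02–20 µM confirmation series · Measure – % activation, nuclear-to-cytoplasmic median beta-catenin signal ratio per cell · Incubation – 24 h compound exposure at 37°C, 5% CO2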
MT stabilizer – microtubule stabilizers in HeLa cells, primary screen, imaging, high-content imaging | HeLa tubulin immunostaining HCS, 24 h; share of cells brighter than vehicle mean+2SD | % tubulin-high responders, % at 10 µM | 200,000 compounds, 0.83% hits | AID 2205, 2009;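 active = plate Z-score above 3 for both tubulin-high and condensed-nucleus cell shares, with cell loss under 80%, at 10 µM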;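 also: anti alpha tubulin signal scored within the nucleus-defined area of each cell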
BaF3 tox – parental Ba/F3 cell viability inhibition, counter-screen for JAK2V617F inhibitor project, murine pro-B, CellTiter-Glo luminescence; 220,000 compounds, 1.1% hits; inhibition, % at 5.6 µM; AID 1486, 2009; CellTiter-Glo ATP luminescence;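 active = inhibition above a per-campaign cutoff, the mean inhibition of all tested compounds plus 3 SD, cut at about 27% in these data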;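 also: 0% = DMSO wells and 100% = JAK Inhibitor I control wells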
APP transl inh – inhibitors of APP translation via 5'UTR reporter, primary screen, APP 5'UTR luciferase, SH-SY5Y cells; SH-SY5Y APP 5'UTR-luciferase reporter, luminescence; inhibition, % at 2 µM; 190,000 compounds, 0.82% hits; AID 1285, 2008;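 active = inhibition above a set limit, derived from the sample mean plus 3 SD, cut at about 45% in these data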
Lmaj promast – Leishmania major promastigote growth inhibition, primary screen. AID 1063, 2008. inhibition, % at 10 µM. Leishmania major promastigotes, resazurin fluorescence viability. 200,000 compounds, 9% hits; in the data active = inhibition above about 50%;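 also: promastigotes grown with compound for 44 hours at 28 °C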
Ba/F3 V617F tox – reduced viability of JAK2V617F-dependent Ba/F3 cells, primary screen, JAK2V617F inhibitor project, cell-based, Ba/F3 EpoR-JAK2V617F, luminescence; ATP luminescence; inhibition, % at 5.6 µM; 220,000 compounds, 1.1% hits; AID 1446, 2008;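 active = inhibition above the campaign mean plus 3 SD over all tested compounds, cut at about 24% in these data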;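 also: cytokine-independent growth of Ba/F3 cells driven by EpoR plus mutant JAK2; 0% = DMSO-treated cells and 100% = JAK inhibitor I control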
* marks the source's active call; other numbers are inactive results; . = no result given.

SMILES | b-catenin transl | MT stabilizer | BaF3 tox | APP transl inh | Lmaj promast | Ba/F3 V617F tox
O=C(NCC1COc2ccccc2O1)c1ccc(NC(=O)C(c2ccccc2)c2ccccc2)cc1 (stereo not drawn) | -1 | 3 | 4 | -21 | 92* | -2
CCCCC(O)(CCN1CCOCC1)c1ccc(Cl)cc1 (stereo not drawn) | . | 2 | 2 | 8 | 76* | -4
COc1ccc(-c2nnn(-c3ccc(Cl)cc3Cl)c2N)cc1 | -1 | . | 1 | . | . | -5
COc1ccc(C(=O)N(NC(=O)Oc2ccccc2)C(C)(C)C)cc1 | 0 | 4 | 2 | 11 | 2 | -3
S=C(NCc1cccnc1)NCc1cccnc1 | 0 | 3 | 3 | 3 | -5 | -4
Cc1ccc(S(=O)(=O)NCc2ccc(/C=C(/C#N)C(=O)NCc3ccccc3)o2)cc1 | 0 | 2 | 3 | -7 | 70* | -4
O=C(Nc1ccc(Cl)cc1)N1CCCN(Cc2ccccc2F)C1 | . | 3 | 7 | 4 | 57* | 5
C=CCNCC(=O)NN=C(c1ccccc1)c1ccccc1 | 0 | 1 | 6 | -9 | -7 | 1
CCC(C)(C)NC(=O)C(c1ccccc1)N(Cc1cccs1)C(=O)Cn1nnc2ccccc21 (stereo not drawn) | . | 6 | 0 | -8 | 68* | -1
CC(C)c1nc(SCC(=O)N2c3ccccc3CC2C)c2ccccc2n1 (stereo not drawn) | -3 | 2 | 8 | . | 16 | 1
CCOCCOC(NC(=O)c1ccccc1)(C(F)(F)F)C(F)(F)F | -2 | 3 | 3 | 9 | -2 | 0
O=C(Nc1ccccc1)c1ccc[nH]1 | -5 | 3 | 2 | -19 | 5 | -2
COC(=O)c1c(-c2ccccc2Cl)noc1-c1cnc(N)nc1C(F)(F)F | 0 | . | -1 | . | . | -3
O=C(CN1CCN(Cc2ccccc2)CC1)Nc1cccc(C(F)(F)F)c1 | -1 | 1 | 5 | -11 | 65* | -1
COc1ccc(CCN2CN(S(=O)(=O)c3ccc(OC)cc3)c3nc4ccccc4nc32)cc1 | 0 | 2 | 6 | -6 | 85* | -2
CCOC(=O)C1CCCN(CC(O)COc2ccccc2C(C)=O)C1 (stereo not drawn) | . | 1 | 3 | 18 | 2 | 0
O=[N+]([O-])c1ccc(Nc2ccccc2)nc1 | 1 | 1 | 1 | -16 | 56* | -2
S=C(NCc1ccccc1)NNc1ccccc1 | 0 | 4 | 8 | 22 | 8 | 3
COc1ccc(C(=O)N2CCCN(C)CC2)cc1S(=O)(=O)N1CCCc2ccccc21 | -2 | 3 | 8 | -37 | 55* | -1
COc1cc(C)c(NC(=S)Nc2cccc(Cl)c2C)cc1OC | 0 | 3 | -4 | -8 | 19 | -5
Cn1c(=O)n(C)c2cc(NC(=O)COc3ccc(Cl)cc3)ccc21 | -2 | 4 | 7 | -10 | -1 | 4
S=C(Sc1ccc(Cl)cc1)Sc1ccc(Cl)cc1 | 1 | . | 2 | . | . | 1
Cc1ccccc1OCCSCc1nc2ccccc2[nH]1 | 0 | 8 | 6 | -9 | 12 | 4
O=C(Cc1ccc([N+](=O)[O-])cc1)Nc1ccc(Cl)cc1 | -4 | 4 | 3 | -9 | 4 | -2
CCOC(=O)c1c(C)c(C(=O)Nc2ccc3c(c2)OCCO3)c(C)n1C | 1 | 4 | 6 | 7 | -1 | 0
SMILES | b-catenin transl | MT stabilizer | BaF3 tox | APP transl inh | Lmaj promast | Ba/F3 V617F tox
CC1CCC(C(C)C)C(OCC(O)CNC(C)(C)C)C1 (stereo not drawn) | 0 | 3 | 7 | 5 | 24 | 3
CC1CCC(C(C)C)C(OC(=O)C[n+]2cc(-c3ccc(Cl)cc3)n3c2CCC3)C1 (stereo not drawn) | -2 | . | -2 | . | . | 0
O=C(NCc1ccccc1)C(Cc1ccccc1)NS(=O)(=O)c1cccc2nsnc12 (stereo not drawn) | 2 | 1 | 0 | 11 | 93* | -4
CC(=C/c1ccco1)/C=N/NC(=O)CSc1nnc(SCc2ccc(C)cc2)s1 | -1 | 4 | 9 | 29 | -8 | 4
CCOC(=O)c1ccc(N2CCOCC2)c(NC(=O)c2c(-c3ccccc3)noc2C)c1 | 125* | . | 54* | . | . | 75*
CCN1C2=C(C(=O)CCC2)C(c2ccc(O)cc2)C2=C1CCCC2=O | 1 | 4 | 7 | 7 | -5 | 4
NC(=O)/C(=C\c1cccnc1)NC(=O)c1ccccc1 | 2 | 2 | 4 | -16 | -1 | 0
COc1ccc(CC(=O)n2nc(-c3ccc(Cl)cc3)nc2NCc2ccco2)cc1 | -4 | 28* | 1 | -28 | 2 | 0
FC(F)Sc1ccc(N=C2NN=C(c3ccc4c(c3)OCCO4)CS2)cc1 | 0 | 5 | 4 | -51 | 55* | -3
COc1ccc(C(=O)NNC(=O)CN2CCC(n3nnc4cc(F)ccc43)CC2)cc1 | 0 | 2 | 4 | 8 | 50* | -2
Cc1ccc(S(=O)(=O)N2CCOCC2)cc1C(=O)OCC(=O)NC1CCS(=O)(=O)C1 (stereo not drawn) | 1 | 1 | 7 | 7 | -3 | 0
CCC(C)NCCCCOc1ccc(C)cc1[N+](=O)[O-] (stereo not drawn) | 0 | 2 | 5 | -6 | 88* | 0
CCc1nnc(NC(=O)C2(C)COC(c3ccccc3)OC2)s1 (stereo not drawn) | 1 | 4 | 4 | 7 | -6 | 0
CCOc1ncccc1C(=O)NCc1ccccc1 | . | 3 | 3 | -14 | 54* | -2
N#C/C(=C/c1ccc(Oc2ccc([N+](=O)[O-])cn2)cc1)C(=O)N1CCOCC1 | -2 | 2 | 5 | 19 | 66* | 2
O=C(CNC(=O)c1ccc2c(c1)OCO2)N/N=C(Br)/C=C/c1ccccc1 | -1 | 19* | -2 | 7 | 4 | -4
Cc1cc(=O)oc(C)c1C(=O)Nc1cccc(F)c1 | 1 | . | 0 | . | . | -5
Cc1ccccc1NC(=O)/C=C/c1ccc([N+](=O)[O-])s1 | 3 | 6 | 55* | 90* | 82* | 80*
CN(Cc1cnn(C)c1)C(=O)c1ccc(OC2CCN(CCc3ccccc3)CC2)cc1 | -1 | 2 | 7 | -3 | -5 | 1
Cn1cnnc1Sc1ccc(/C=C/C(=O)c2ccc(O)cc2)cc1[N+](=O)[O-] | 1 | 2 | 2 | 20 | 100* | -1

Source: PubChem BioAssay
